Measurements taken from ChEMBL document CHEMBL4428023, “1,4-Dihydropyridines Active on the SIRT1/AMPK Pathway Ameliorate Skin Repair and Mitochondrial Function and Exhibit Inhibition of Proliferation in Cancer Cells” (J Med Chem, 2016).
Active and inactive are the calls of the source. The rule behind the calls is not given here.

Columns and labels:
HaCaT [1] = test: Activation of AMPK/SIRT1 in human HaCaT cells assessed as nitric oxide production at 1 uM incubated for 1 hr by DAF-2D staining-based fluorescence assay; assay type: cell-based
Method in brief: (§1)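 HaCaT keratinocytes grown in DMEM with 10% FBS and antibiotics. Cells treated 1 h (single-point 1 µM; dose-response at 5, 25, 50 µM). 5 µM DAF-2D added to complete medium. Cells then washed in PBS, trypsinized and analysed by flow cytometry for DAF fluorescence (ex 485/em 538 nm). Read-out is % DAF-positive cells relative to DMSO control.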

[2] = target: T1, NAD-dependent protein deacetylase sirtuin-1 (Homo sapiens) (UniProt Q96EB6); test: Activation of full-length GST-tagged recombinant human SIRT1 assessed as enzyme activity obtained without subtraction of intrinsic fluorescence using p53-based untagged peptide as substrate at 50 uM after 30 mins by SIRTainty assay
T1 sequence (whole entry): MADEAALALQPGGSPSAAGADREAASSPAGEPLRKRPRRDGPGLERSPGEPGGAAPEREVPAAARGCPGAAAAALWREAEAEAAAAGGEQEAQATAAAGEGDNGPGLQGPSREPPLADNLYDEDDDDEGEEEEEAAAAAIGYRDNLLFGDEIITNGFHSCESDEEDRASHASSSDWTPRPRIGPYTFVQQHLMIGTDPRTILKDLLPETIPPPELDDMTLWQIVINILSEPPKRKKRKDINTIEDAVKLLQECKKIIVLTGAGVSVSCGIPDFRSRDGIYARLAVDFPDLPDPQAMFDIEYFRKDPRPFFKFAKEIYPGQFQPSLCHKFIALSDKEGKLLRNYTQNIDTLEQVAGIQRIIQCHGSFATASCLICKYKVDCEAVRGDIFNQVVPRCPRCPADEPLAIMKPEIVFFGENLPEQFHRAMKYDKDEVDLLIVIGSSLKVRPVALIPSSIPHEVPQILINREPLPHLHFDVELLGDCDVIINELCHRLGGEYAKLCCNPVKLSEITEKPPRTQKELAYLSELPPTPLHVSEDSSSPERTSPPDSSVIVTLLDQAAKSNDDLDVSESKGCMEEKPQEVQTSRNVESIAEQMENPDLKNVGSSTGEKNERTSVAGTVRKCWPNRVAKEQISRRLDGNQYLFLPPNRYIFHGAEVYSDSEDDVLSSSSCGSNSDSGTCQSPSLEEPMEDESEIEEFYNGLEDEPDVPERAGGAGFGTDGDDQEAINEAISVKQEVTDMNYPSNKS

Mus musculus [3] = test: Wound healing activity in CD1 mouse assessed as decrease in epithelial gap at 1 uM administered topically on wound everyday for 14 days by biopsy punch assay; assay type: functional, organism-based
Method in brief: (§2)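 Male CD1 mice, 8 weeks old, anaesthetized i.p. with medetomidine 1 mg/kg plus ketamine 75 mg/kg, then biopsy-punch wounded. Compound (1 µM) in 20 µL saline applied directly to the wound daily for 14 days; solvent-treated group as control. Epithelial gap and % wound closure followed over time.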

[4] = target: T1, NAD-dependent protein deacetylase sirtuin-1 (Homo sapiens); test: Activation of SIRT1 in […] at 1 uM by fluorimetric assay; assay type: cell-free; conditions: HaCaT, TDE = time-dependent effect
[5] = target: 3',5'-cyclic-AMP phosphodiesterase 4D (Homo sapiens) (UniProt Q08499); test: Inhibition of recombinant human PDE4D assessed as phosphate release using cAMP as substrate at 50 uM after 60 mins by malachite green assay
Chain of 3',5'-cyclic-AMP phosphodiesterase 4D (Homo sapiens) (Q08499 whole entry): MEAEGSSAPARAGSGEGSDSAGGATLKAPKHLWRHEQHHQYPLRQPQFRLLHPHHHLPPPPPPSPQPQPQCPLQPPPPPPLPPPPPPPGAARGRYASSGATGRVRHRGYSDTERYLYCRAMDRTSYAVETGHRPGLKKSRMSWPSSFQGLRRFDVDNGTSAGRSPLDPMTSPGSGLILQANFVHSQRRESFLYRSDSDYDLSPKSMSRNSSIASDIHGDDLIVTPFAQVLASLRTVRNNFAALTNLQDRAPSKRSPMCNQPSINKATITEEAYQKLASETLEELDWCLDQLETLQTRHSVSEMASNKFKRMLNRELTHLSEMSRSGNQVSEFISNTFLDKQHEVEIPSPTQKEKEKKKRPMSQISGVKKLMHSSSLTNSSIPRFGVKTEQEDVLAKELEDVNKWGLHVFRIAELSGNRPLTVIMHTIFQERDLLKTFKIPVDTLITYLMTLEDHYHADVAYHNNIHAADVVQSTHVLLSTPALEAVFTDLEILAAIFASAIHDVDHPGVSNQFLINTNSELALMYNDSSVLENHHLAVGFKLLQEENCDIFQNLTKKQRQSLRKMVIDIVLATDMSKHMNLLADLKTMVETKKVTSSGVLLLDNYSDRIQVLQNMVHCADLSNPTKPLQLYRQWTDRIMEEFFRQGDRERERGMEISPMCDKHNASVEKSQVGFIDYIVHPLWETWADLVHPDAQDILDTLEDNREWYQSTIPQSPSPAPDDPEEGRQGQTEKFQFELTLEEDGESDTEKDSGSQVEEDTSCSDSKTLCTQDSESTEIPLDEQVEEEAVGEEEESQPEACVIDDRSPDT
Method in brief: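 Recombinant human PDE4D (20 mU) in 10 mM Tris-HCl pH 7.4 with cAMP substrate. Compounds at 50 µM in DMSO; rolipram 10 µM as positive control. Incubated 60 min at 37 °C, then phosphate release measured by malachite green absorbance at 620 nm. Mean of three determinations.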

HaCaT [6] = test: Activation of AMPK/SIRT1 in human HaCaT cells assessed as nitric oxide production incubated for 1 hr by DAF-2D staining-based fluorescence assay; assay type: cell-based; method in brief: as §1
[7] = target: T1, NAD-dependent protein deacetylase sirtuin-1 (Homo sapiens); test: Activation of SIRT1 in human HaCaT cells assessed as H4K16 deacetylation at 1 uM after 1 hr by Western blotting method; assay type: cell-based
Method in brief: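 HaCaT cells treated 1 h at 1 µM, DMSO as solvent control. Cells lysed in Laemmli buffer and immunoblotted for acetyl-H4K16 (1:1000), with total histone H4 as loading control. Bands quantified by densitometry. At least three independent experiments.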

Mus musculus [8] = test: Wound healing activity in CD1 mouse assessed as increased wound closure at 1 uM administered topically on wound everyday for 14 days by biopsy punch assay; assay type: functional, organism-based; method in brief: as §2
[9] = target: T1, NAD-dependent protein deacetylase sirtuin-1 (Homo sapiens); test: Activation of full-length GST-tagged recombinant human SIRT1 assessed as enzyme activity obtained with subtraction of intrinsic fluorescence using p53-based untagged peptide as substrate at 50 uM after 30 mins by SIRTainty assay

Compound | Activity [2] | Activity [9] | other results
NC(=O)C1=CN(Cc2ccccc2)C=C(C(N)=O)C1c1cc2ccccc2s1 | 127% | 37% | –
O=C(O)C1=CN(Cc2ccccc2)C=C(C(=O)O)C1c1ccsc1 | 56% | 45% | –
O=C(O)C1=CN(Cc2ccccc2)C=C(C(=O)O)C1c1cnc2ccccc2c1 | 209% | 167% | –
O=C(O)C1=CN(Cc2ccccc2)C=C(C(=O)O)C1c1nccs1 | 174% | 132% | –
NC(=O)C1=CN(Cc2ccccc2)C=C(C(N)=O)C1c1nccs1 | 231% | 188% | –
O=C(O)C1=CN(Cc2ccccc2)C=C(C(=O)O)C1c1ccc2ccccc2c1 | 116% | – | –
NC(=O)C1=CN(Cc2ccccc2)C=C(C(N)=O)C1c1cccs1 | 55% | 49% | –
NC(=O)C1=CN(Cc2ccccc2)C=C(C(N)=O)C1c1ccc(-c2ccccc2)cc1 | 96% | – | –
CC1=C(C(N)=O)C(c2ccccc2)C(C(N)=O)=C(C)N1Cc1ccccc1 | 110% | 110% | –
N#CC1=CN(Cc2ccccc2)C=C(C#N)C1c1ccccc1 | 193% | 152% | –
NC(=O)C1=CN(Cc2ccccc2)C=C(C(N)=O)C1c1cnc2ccccc2c1 | 197% | 147% | –
CC1=C(C(=O)O)C(c2ccccc2)C(C(=O)O)=C(C)N1Cc1ccccc1 | 103% | 102% | –
O=C(Nc1ccccc1-c1cn2c(CN3CCNCC3)csc2n1)c1cnc2ccccc2n1 | 209% | – | –
NC(=O)C1=CN(Cc2ccccc2)C=C(C(N)=O)C1c1ccsc1 | 218% | 97% | –
O=C(O)C1=CN(Cc2ccccc2)C=C(C(=O)O)C1c1cc2ccccc2s1 | 38% | 7% | –
Oc1ccc(/C=C/c2cc(O)cc(O)c2)cc1 | – | – | Activity [4]: Tde; Activity [7]: Active
NC(=O)C1=CN(Cc2ccccc2)C=C(C(=O)O)C1c1ccccc1 (centres undefined) | 149% | 160% | –
O=C(O)C1=CN(Cc2ccccc2)C=C(C(=O)O)C1c1cncs1 | 172% | 128% | –
O=C(O)C1=CN(Cc2ccccc2)C=C(C(=O)O)C1c1ccc(-c2ccccc2)cc1 | 285% | 285% | inhibition [5]: inactive
NC(=O)C1=CN(Cc2ccccc2)C=C(C(N)=O)C1c1ccco1 | 77% | 62% | –
NC(=O)C1=CN(Cc2ccccc2)C=C(C(N)=O)C1c1cncs1 | 194% | 165% | –
O=C(O)C1=CN(Cc2ccccc2)C=C(C(=O)O)C1c1cccs1 | 21% | 21% | –

The next lines start with results.

Activity [2] | Activity [9] | Compound | other results
294% | 64% | CCOC(=O)C1=CN(Cc2ccccc2)C=C(C(=O)OCC)C1c1ccco1 | Activity (HaCaT [1]): Active; Activity (Mus musculus [3]): Active; Activity [4]: Tde; inhibition [5]: inactive; Activity (HaCaT [6]): Dose-dependent effect; Activity [7]: Active; Activity (Mus musculus [8]): Active
242% | 171% | CCOC(=O)C1=CN(C(=O)c2cnccn2)C=C(C(=O)OCC)C1c1ccccc1 | –
217% | 164% | CCOC(=O)C1=CN(Cc2ccccc2)C=C(C(=O)OCC)C1c1ccccc1 | Activity (HaCaT [1]): Active; inhibition [5]: inactive; Activity [7]: Active
128% | 67% | NC(=O)C1=CN(Cc2ccccc2)C=C(C(N)=O)C1c1ccc2ccccc2c1 | –
173% | 131% | CCOC(=O)C1=CN(C(=O)c2ccccc2)C=C(C(=O)OCC)C1c1ccc(OC)cc1 | –
170% | 127% | CCOC(=O)C1=CN(C(=O)c2ccccc2)C=C(C(=O)OCC)C1c1ccccc1OC | –
163% | 127% | CCOC(=O)C1=CN(C(=O)c2ccccc2)C=C(C(=O)OCC)C1c1cccc(Cl)c1 | –
196% | 105% | CCOC(=O)C1=CN(Cc2ccccc2)C=C(C(=O)O)C1c1ccccc1 (centres undefined) | –
114% | 114% | CCOC(=O)C1=C(C)N(Cc2ccccc2)C(C)=C(C(=O)OCC)C1c1ccccc1 | –
144% | 103% | CCOC(=O)C1=CN(C(=O)c2ccccc2)C=C(C(=O)OCC)C1c1ccc(C)cc1 | –
145% | – | NC(=O)C1=CN(Cc2ccccc2)C=C(C(N)=O)C1c1cccc2ccccc12 | –
246% | 117% | CCOC(=O)C1=CN(Cc2ccccc2)C=C(C(=O)OCC)C1c1cccs1 | –
156% | 117% | CCOC(=O)C1=CN(C(=O)c2ccccc2)C=C(C(=O)OCC)C1c1cccc(OC)c1 | –
169% | 130% | CCOC(=O)C1=CN(S(=O)(=O)c2ccccc2)C=C(C(=O)OCC)C1c1ccccc1 | –
139% | 39% | CCOC(=O)C1=CN(Cc2ccccc2)C=C(C(=O)OCC)C1c1cc2ccccc2s1 | –
231% | 191% | CCOC(=O)C1=CN(C(=O)c2ccccc2)C=C(C(=O)OCC)C1c1ccc(Cl)cc1 | –

Activity [2] | Activity [9] | Compound | other results
61% | 61% | CCOC(=O)C1=CN(Cc2ccccc2)C=C(C(=O)OCC)C1c1ccc(-c2ccccc2)cc1 | –
183% | 140% | CCOC(=O)C1=CN(C(=O)c2ccccc2)C=C(C(=O)OCC)C1c1ccccc1C | –
198% | 108% | CCOC(=O)C1=CN(Cc2ccccc2)C=C(C(N)=O)C1c1ccccc1 (centres undefined) | –
108% | 94% | O=C(O)C1=CN(Cc2ccccc2)C=C(C(=O)O)C1c1cccc2ccccc12 | –
235% | 207% | CCOC(=O)C1=CN(C(=O)c2ccc3ccccc3c2)C=C(C(=O)OCC)C1c1ccccc1 | inhibition [5]: inactive
282% | 100% | CCOC(=O)C1=CN(Cc2ccccc2)C=C(C(=O)OCC)C1c1ccc2ccccc2c1 | –
206% | 158% | CCOC(=O)C1=CN(C(=O)OCc2ccccc2)C=C(C(=O)OCC)C1c1ccccc1 | –
179% | – | CCOC(=O)C1=CN(C(=O)c2cccc3ccccc23)C=C(C(=O)OCC)C1c1ccccc1 | –
324% | 283% | CCOC(=O)C1=CN(Cc2ccccc2)C=C(C(=O)OCC)C1c1cnc2ccccc2c1 | Activity (HaCaT [1]): Active
206% | 165% | CCOC(=O)C1=CN(C(=O)c2cnc3ccccc3n2)C=C(C(=O)OCC)C1c1ccccc1 | –
300% | 282% | CCOC(=O)C1=CN(Cc2ccccc2)C=C(C(=O)OCC)C1c1nccs1 | Activity (HaCaT [1]): Active
184% | 143% | CCOC(=O)C1=CN(C(=O)c2ccccc2)C=C(C(=O)OCC)C1c1ccccc1Cl | –
221% | 133% | CCOC(=O)C1=CN(Cc2ccccc2)C=C(C(=O)OCC)C1c1cncs1 | –
186% | 140% | CCOC(=O)C1=CN(C(=O)c2ccccc2)C=C(C(=O)OCC)C1c1cccc(C)c1 | –
187% | – | CCOC(=O)C1=CN(Cc2ccccc2)C=C(C(=O)OCC)C1c1cccc2ccccc12 | –
